{"source": "paper PMC5768938", "about": "(World Journal of Gastroenterology, 2018)", "key": {"[1]": {"test_system": "TGR5", "details": "read-out: TGR5 EC50; in vitro; cited from earlier work"}, "[2]": {"test_system": "FXR", "details": "read-out: FXR EC50; in vitro; cited from earlier work"}, "[3]": {"experiment": "LC/MS/MS determination of compound levels in liver and ileum, 14 d dosing", "type": "in vivo", "details": "1-30 mg/kg PO, chow-fed C57Bl6 mice", "procedure,_shortened": "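Chow-fed C57Bl6 mice were dosed PO QD with test compounds at 1-30 mg/kg for 14 d. Weighed liver and ileum were bead-homogenised in 7 volumes of 80/20 ACN/HBSS and centrifuged. Supernatant was dried under nitrogen and reconstituted in 60/40 methanol/10 mmol/L ammonium acetate with 25 nmol/L d5-GCA internal standard, then filtered. Analysis used UHPLC-high-resolution MS in negative ESI with a C18 column at 45 °C and matrix-matched quadratic (1/x) calibration.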"}, "[4]": {"test_system": "ob/ob-NASH mice", "experiment": "Liver histology", "type": "in vivo", "details": "16 wk; for Collagen 1a1 (fibrosis) % fractional area, Before treatment / Galectin-3 (inflammation) % fractional area, Before treatment / Lipid (steatosis) % fractional area, Before treatment: baseline biopsy; for Collagen 1a1 (fibrosis) % fractional area, Before treatment / Galectin-3 (inflammation) % fractional area, Before treatment / Lipid (steatosis) % fractional area, Before treatment / Collagen 1a1 (fibrosis) % fractional area, After treatment / Galectin-3 (inflammation) % fractional area, After treatment / Lipid (steatosis) % fractional area, After treatment: mean ± SE", "procedure,_shortened": "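Biopsy-confirmed ob/ob-NASH mice (AMLN diet; n = 11-12/group, stratified by Col1a1 fibrosis) were dosed orally with vehicle or test compound for 16 wk. Baseline biopsies and terminal left lateral lobe samples were fixed overnight in 4% PFA, paraffin-sectioned at 3 μm, and stained with HE, anti-Col1a1 and anti-galectin-3. Scoring was blinded. Immunoreactive area was expressed as % of parenchymal area after subtracting fat area from adjacent HE sections. Responders had ≥1-point change (χ2 test).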"}, "[5]": {"test_system": "FXR target genes", "experiment": "Hepatic and ileal FXR target gene expression by RNA sequencing, 14 d dosing", "type": "in vivo", "details": "1-30 mg/kg PO, 2 wk, lean C57Bl6 mice, RNAseq", "procedure,_shortened": "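Lean chow-fed C57Bl6 mice received FXR-agonist test compounds at 1, 3, 10 or 30 mg/kg PO QD for 14 d. Liver and ileum transcriptomes were profiled by RNA sequencing using stranded mRNA libraries on a NextSeq 500. Prototypic FXR target genes were analysed by two-way ANOVA with Bonferroni post-hoc test against untreated (dose 0) animals.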"}, "[6]": {"details": "10 mg/kg, subjects achieving > 1 points improvement in score from baseline"}}, "note": "Marks after values point to notes of the source that are not given here."}
{"smiles": "CC[C@H]1[C@@H](O)[C@@H]2[C@H](CC[C@]3(C)[C@@H]([C@H](C)CCC(=O)O)CC[C@@H]23)[C@@]2(C)CC[C@@H](O)C[C@@H]12", "note": "[OCA, obeticholic acid]", "values": [{"measurement": "ileal drug concentration compared to the liver", "setting": "[3]", "result": "approximately two-fold"}, {"measurement": "Fibrosis stage: No improvement (number of mice)", "setting": "[4]; 10 mg/kg", "result": 10}, {"measurement": "Fibrosis stage: With improvement (number of mice)", "setting": "[4]; 10 mg/kg", "result": 2}, {"measurement": "NAS: No improvement (number of mice)", "setting": "[4]; 10 mg/kg", "result": 8}, {"measurement": "NAS: With improvement (number of mice)", "setting": "[4]; 10 mg/kg", "result": 4}, {"measurement": "Collagen 1a1 (fibrosis) % fractional area, Before treatment", "setting": "[4]; 10 mg/kg", "result": "0.9 ± 0.1", "unit": "% fractional area"}, {"measurement": "Galectin-3 (inflammation) % fractional area, Before treatment", "setting": "[4]; 10 mg/kg", "result": "5.5 ± 0.3", "unit": "% fractional area"}, {"measurement": "Lipid (steatosis) % fractional area, Before treatment", "setting": "[4]; 10 mg/kg", "result": "33.4 ± 0.8", "unit": "% fractional area"}, {"measurement": "Collagen 1a1 (fibrosis) % fractional area, After treatment", "setting": "[4]; 10 mg/kg", "result": "9.0 ± 0.6 ^a % fractional area"}, {"measurement": "Galectin-3 (inflammation) % fractional area, After treatment", "setting": "[4]; 10 mg/kg", "result": "5.0 ± 0.2 ^a % fractional area"}, {"measurement": "Lipid (steatosis) % fractional area, After treatment", "setting": "[4]; 10 mg/kg", "result": "31.8 ± 0.4", "unit": "% fractional area"}, {"measurement": "Fibrosis stage: % improving", "setting": "[4]; [6]", "result": 17, "unit": "%"}, {"measurement": "NAS: % improving", "setting": "[4]; [6]", "result": 33, "unit": "%"}, {"measurement": "Fibrosis stage: No improvement (number of mice)", "setting": "[4]; 30 mg/kg", "result": 7}, {"measurement": "Fibrosis stage: With improvement (number of mice)", "setting": "[4]; 30 mg/kg", "result": 4}, {"measurement": "NAS: No improvement (number of mice)", "setting": "[4]; 30 mg/kg", "result": 0}, {"measurement": "NAS: With improvement (number of mice)", "setting": "[4]; 30 mg/kg", "result": 11}, {"measurement": "Collagen 1a1 (fibrosis) % fractional area, Before treatment", "setting": "[4]; 30 mg/kg", "result": "1.2 ± 0.2", "unit": "% fractional area"}, {"measurement": "Galectin-3 (inflammation) % fractional area, Before treatment", "setting": "[4]; 30 mg/kg", "result": "5.5 ± 0.4", "unit": "% fractional area"}, {"measurement": "Lipid (steatosis) % fractional area, Before treatment", "setting": "[4]; 30 mg/kg", "result": "32.2 ± 1.1", "unit": "% fractional area"}, {"measurement": "Collagen 1a1 (fibrosis) % fractional area, After treatment", "setting": "[4]; 30 mg/kg", "result": "8.0 ± 0.7 ^a % fractional area"}, {"measurement": "Galectin-3 (inflammation) % fractional area, After treatment", "setting": "[4]; 30 mg/kg", "result": "4.0 ± 0.4 ^a % fractional area"}, {"measurement": "Lipid (steatosis) % fractional area, After treatment", "setting": "[4]; 30 mg/kg", "result": "22.7 ± 1.0 ^a % fractional area"}, {"measurement": "NAS: % improving", "setting": "[4]; 30 mg/kg, subjects achieving > 1 points improvement in score from baseline", "result": 100, "unit": "% ^a"}, {"measurement": "hepatic FXR target gene expression (BSEP, OST, CYP8b1, SHP)", "setting": "[5]", "result": "regulated hepatic FXR genes"}, {"measurement": "ileal FXR target gene expression (SHP, FGF-15)", "setting": "[5]", "result": "more pronounced effects"}]}
